Measurements from different studies.
Protocols differ between the studies behind these lines.
Target: Mitogen-activated protein kinase kinase kinase 6 (MAP3K6, Homo sapiens, UniProt O95382)
Residues used in one study (O95382 1-1288): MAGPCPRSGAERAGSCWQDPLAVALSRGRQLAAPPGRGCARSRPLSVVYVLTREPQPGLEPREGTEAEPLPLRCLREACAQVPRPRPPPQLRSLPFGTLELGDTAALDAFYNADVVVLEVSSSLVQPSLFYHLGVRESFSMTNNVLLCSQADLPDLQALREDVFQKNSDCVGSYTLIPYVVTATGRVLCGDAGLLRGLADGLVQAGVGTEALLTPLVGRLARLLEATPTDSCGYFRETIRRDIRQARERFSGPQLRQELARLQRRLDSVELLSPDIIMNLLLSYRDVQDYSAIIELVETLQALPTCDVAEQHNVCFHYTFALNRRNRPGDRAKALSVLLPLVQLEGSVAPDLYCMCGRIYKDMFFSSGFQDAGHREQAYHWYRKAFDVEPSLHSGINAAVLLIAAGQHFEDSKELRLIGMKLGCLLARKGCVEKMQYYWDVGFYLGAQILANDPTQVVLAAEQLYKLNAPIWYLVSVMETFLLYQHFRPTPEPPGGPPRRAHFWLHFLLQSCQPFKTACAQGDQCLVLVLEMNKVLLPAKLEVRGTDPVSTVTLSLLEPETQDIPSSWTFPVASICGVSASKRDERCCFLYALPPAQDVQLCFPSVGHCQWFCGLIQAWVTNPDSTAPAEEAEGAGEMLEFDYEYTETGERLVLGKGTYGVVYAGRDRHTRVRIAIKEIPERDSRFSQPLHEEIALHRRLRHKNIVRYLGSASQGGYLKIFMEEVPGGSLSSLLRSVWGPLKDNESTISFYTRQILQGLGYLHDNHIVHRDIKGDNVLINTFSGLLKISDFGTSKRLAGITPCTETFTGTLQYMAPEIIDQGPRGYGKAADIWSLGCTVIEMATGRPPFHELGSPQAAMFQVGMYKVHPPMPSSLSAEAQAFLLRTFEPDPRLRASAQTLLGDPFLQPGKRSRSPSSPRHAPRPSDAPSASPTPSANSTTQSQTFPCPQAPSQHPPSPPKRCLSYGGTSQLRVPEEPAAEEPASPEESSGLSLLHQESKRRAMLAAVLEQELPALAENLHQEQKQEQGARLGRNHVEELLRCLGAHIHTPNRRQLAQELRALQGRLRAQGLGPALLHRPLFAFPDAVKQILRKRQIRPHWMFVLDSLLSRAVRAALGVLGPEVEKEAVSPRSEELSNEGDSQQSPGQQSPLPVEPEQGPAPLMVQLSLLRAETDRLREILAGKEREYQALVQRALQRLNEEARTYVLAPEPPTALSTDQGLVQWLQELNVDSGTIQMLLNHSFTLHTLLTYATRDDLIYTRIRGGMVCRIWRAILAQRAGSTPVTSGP

| SMILES | test | setting | remaining binding [%] |
| --- | --- | --- | --- |
| O=C(NCCCN1CCOCC1)c1ccc(Nc2nccc(-c3cc4ccccc4s3)n2)cc1 | binding, competition with immobilised ligand | 1 µM | 98 |
| Nc1ncc2c(n1)-c1c([nH]c3ccc(C#CC4CC4)cc13)CCCC2 | binding, competition with immobilised ligand | 1 µM | 98 |
| CN(C)c1nccc(-c2cnc3ncccn23)n1 | binding | 1 µM | 67 |
| CCN1CCN(Cc2ccc(C(=O)Nc3ccc(C)c(Oc4ccc5c(c4)CC(=O)N5)c3)cc2C(F)(F)F)CC1 | binding, competition with immobilised ligand | 1 µM | 100 |
| CN(CCCC(F)(F)F)c1nccc(-c2cnn3ncccc23)n1 | binding | 1 µM | 100 |
| CNCc1ccccc1-c1csc([C@H](C)Nc2nc(C)nc3cc(OC)c(OC)cc23)c1 | cell-free assay, competition with immobilised ligand | 1 µM | 100 |
| c1cncc(-c2cccc(Nc3nccc(NC4CCCCC4)n3)c2)c1 | binding, competition with immobilised ligand | 10 µM | 100 |
| CN(c1nccc(-c2cnn3ncccc23)n1)C1CC1 | binding | 1 µM | 100 |
| CCCOc1ccc([C@@H]2[C@@H](C(=O)O)[C@H](c3ccc4c(c3)OCO4)CN2CC(=O)Nc2c(CC)cccc2CC)cc1 | cell-free assay, competition with immobilised ligand | 1 µM | 77 |
| CC1CCCN1c1nccc(-c2cnn3ncccc23)n1 (stereo not shown) | binding | 1 µM | 100 |
| CO[C@@H](C)c1c(Nc2ccc([C@@H](N(C)C(=O)C3CCS(=O)(=O)CC3)C(F)(F)F)cc2)cnc2cc(Cl)nn12 | cell-free assay, competition with immobilised ligand | 1 µM | 100 |
| Cc1cnn2ncc(-c3ccnc(N(C)C)n3)c2c1 | binding | 1 µM | 81 |
| O=C(NCC1CCOCC1)c1n[nH]cc1NC(=O)c1c(F)cccc1F | binding, competition with immobilised ligand | 1 µM | 77 |
| COc1cnc(Nc2cccc(S(N)(=O)=O)c2)nc1N1CCN(c2ccccc2)C(=O)C1 | binding, competition with immobilised ligand | 1 µM | 84 |
| CN([C@@H]1CCc2c(CC(=O)O)c3ccccc3n2C1)S(=O)(=O)c1ccc(F)cc1 | cell-free assay, competition with immobilised ligand | 1 µM | 80 |
| N[C@@H]1CCN(c2nccc(-c3cnn4ncccc34)n2)C1 | binding | 1 µM | 57 |
| N#CC1(c2ccccn2)CCN(Cc2cc(C(=O)N3CCCC3)c(=O)n3ccccc23)CC1 | cell-free assay, competition with immobilised ligand | 1 µM | 100 |
| O=C(c1ccc(Nc2nccc(-c3cc4ccccc4s3)n2)cc1)N1CCC(N2CCCC2)CC1 | binding, competition with immobilised ligand | 1 µM | 91 |
| CNC(=O)Nc1ccc2c(c1)CC[C@@]21OC(=O)N(CC(=O)N(Cc2ccc(F)cc2)[C@@H](C)C(F)(F)F)C1=O | cell-free assay, competition with immobilised ligand | 1 µM | 86 |
| C[C@@H]1CCN(c2nccc(-c3cnn4ncccc34)n2)C1 | binding | 1 µM | 55 |
| Cc1cnc(Nc2ccc(C(=O)N3CCC(N4CCCC4)CC3)cc2)nc1-c1cc2ccccc2s1 | binding, competition with immobilised ligand | 1 µM | 100 |
| COc1ccc2cc(OCC3(C(=O)O)CN(C(=O)c4ccc(F)cc4)C3)ccc2c1 | cell-free assay, competition with immobilised ligand | 1 µM | 95 |
